According to ChEMBL document CHEMBL1828552, “Synthesis and studies of novel 2-(4-cyano-3-trifluoromethylphenyl amino)-4-(quinoline-4-yloxy)-6-(piperazinyl/piperidinyl)-s-triazines as potential antimicrobial, antimycobacterial and anticancer agents” (2011):
In brackets after ≈: the same amount, converted by molar mass.

Key:
[1] = test system: Aspergillus fumigatus; experiment: Antifungal activity against 10^5 CFU/mL Aspergillus fumigatus MTCC 343 after 48 hrs by agar streak dilution method; type: functional; conditions: MTCC 343, 48 h
Method in brief: (§1)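 Agar streak dilution for fungi. Stock 100 µg/mL in DMSO; graded amounts were mixed into molten Sabouraud dextrose agar and poured at 4–5 mm depth. Serial dilutions ran over […]. About 10⁵ CFU/mL inoculum was applied, with incubation at 37 ± 1 °C for 48 h. MIC was read from the dilution series.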

[2] = test system: Escherichia coli; experiment: Antibacterial activity against 10^5 CFU/mL Escherichia coli MTCC 739 after 24 hrs by agar streak dilution method; type: functional; conditions: MTCC 739, 24 h
Method in brief: (§2)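 Agar streak dilution. Stock 100 µg/mL in DMSO; graded amounts were mixed into molten nutrient agar and poured at 4–5 mm depth. Plates carried serial dilutions over […]. About 10⁵ CFU/mL of each bacterium was applied, and plates were incubated at 37 ± 1 °C for 24 h. MIC was read from the dilution series.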

[3] = test system: Candida albicans; experiment: Antifungal activity against 10^5 CFU/mL Candida albicans MTCC 183 after 48 hrs by agar streak dilution method; type: functional; conditions: MTCC 183, 48 h; method in brief: as §1
[4] = test system: Klebsiella pneumoniae; experiment: Antibacterial activity against 10^5 CFU/mL Klebsiella pneumoniae MTCC 109 after 24 hrs by agar streak dilution method; type: functional; conditions: MTCC 109, 24 h; method in brief: as §2
[5] = test system: Candida albicans; experiment: Antifungal activity against 10^5 CFU/mL Candida albicans MTCC 183 after 48 hrs by disc diffusion technique; type: functional
[6] = test system: Pseudomonas aeruginosa; experiment: Antibacterial activity against 10^5 CFU/mL Pseudomonas aeruginosa MTCC 741 after 24 hrs by agar streak dilution method; type: functional; conditions: MTCC 741, 24 h; method in brief: as §2
[7] = test system: Proteus vulgaris; experiment: Antibacterial activity against 10^5 CFU/mL Proteus vulgaris MTCC 1771 after 24 hrs by disc diffusion technique; type: functional
Method in brief: (§3)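 Disc diffusion on Mueller–Hinton agar poured 5 mm deep. The surface was swabbed with a 10⁵ CFU/mL […] suspension. Filter-paper discs 6.25 mm in diameter were soaked in compound in DMSO and placed on the agar. Plates were incubated 24 h at 37 ± 1 °C, and the inhibition zone was measured in mm. A DMSO disc served as blank.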

[8] = test system: Pseudomonas aeruginosa; experiment: Antibacterial activity against 10^5 CFU/mL Pseudomonas aeruginosa MTCC 741 after 24 hrs by disc diffusion technique; type: functional; method in brief: as §3
[9] = test system: Bacillus cereus; experiment: Antibacterial activity against 10^5 CFU/mL Bacillus cereus MTCC 619 after 24 hrs by agar streak dilution method; type: functional; conditions: MTCC 619, 24 h; method in brief: as §2
[10] = test system: Aspergillus clavatus; experiment: Antifungal activity against 10^5 CFU/mL Aspergillus clavatus MTCC 1323 after 48 hrs by disc diffusion technique; type: functional
[11] = test system: Proteus vulgaris; experiment: Antibacterial activity against 10^5 CFU/mL Proteus vulgaris MTCC 1771 after 24 hrs by agar streak dilution method; type: functional; conditions: MTCC 1771, 24 h; method in brief: as §2
[12] = test system: Shigella flexneri; experiment: Antibacterial activity against 10^5 CFU/mL Shigella flexneri MTCC 1457 after 24 hrs by agar streak dilution method; type: functional; conditions: MTCC 1457, 24 h; method in brief: as §2
[13] = test system: Aspergillus niger; experiment: Antifungal activity against 10^5 CFU/mL Aspergillus niger MTCC 282 after 48 hrs by agar streak dilution method; type: functional; conditions: MTCC 282, 48 h; method in brief: as §1
[14] = test system: DU-145; experiment: Cytotoxicity against […] human DU145 cells after 48 hrs by SRB assay; type: functional; conditions: DU-145, 48 h
Method in brief: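 SRB assay in DU-145 cells grown in RPMI 1640 with 10% FBS and 2 mM L-glutamine. Cells were plated and held 24 h before addition of four 10-fold concentrations. After 48 h, cells were TCA-fixed, stained with 0.4% SRB and read at 540 nm. GI50, TGI and LC50 were derived against time-zero and control wells; each value is the mean of three experiments.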

[15] = test system: Klebsiella pneumoniae; experiment: Antibacterial activity against 10^5 CFU/mL Klebsiella pneumoniae MTCC 109 after 24 hrs by disc diffusion technique; type: functional; method in brief: as §3
[16] = test system: Staphylococcus aureus; experiment: Antibacterial activity against 10^5 CFU/mL Staphylococcus aureus MTCC 96 after 24 hrs by agar streak dilution method; type: functional; conditions: MTCC 96, 24 h; method in brief: as §2
[17] = test system: Bacillus cereus; experiment: Antibacterial activity against 10^5 CFU/mL Bacillus cereus MTCC 619 after 24 hrs by disc diffusion technique; type: functional; method in brief: as §3
[18] = test system: Escherichia coli; experiment: Antibacterial activity against 10^5 CFU/mL Escherichia coli MTCC 739 after 24 hrs by disc diffusion technique; type: functional; method in brief: as §3
[19] = test system: Staphylococcus aureus; experiment: Antibacterial activity against 10^5 CFU/mL Staphylococcus aureus MTCC 96 after 24 hrs by disc diffusion technique; type: functional; method in brief: as §3
[20] = test system: Aspergillus fumigatus; experiment: Antifungal activity against 10^5 CFU/mL Aspergillus fumigatus MTCC 343 after 48 hrs by disc diffusion technique; type: functional
[21] = test system: Shigella flexneri; experiment: Antibacterial activity against 10^5 CFU/mL Shigella flexneri MTCC 1457 after 24 hrs by disc diffusion technique; type: functional; method in brief: as §3
[22] = test system: Aspergillus clavatus; experiment: Antifungal activity against 10^5 CFU/mL Aspergillus clavatus MTCC 1323 after 48 hrs by agar streak dilution method; type: functional; conditions: MTCC 1323, 48 h; method in brief: as §1
[23] = test system: Salmonella typhi; experiment: Antibacterial activity against 10^5 CFU/mL Salmonella typhi MTCC 733 after 24 hrs by agar streak dilution method; type: functional, Salmonella enterica subsp. enterica serovar Typhi; conditions: Salmonella enterica, MTCC 733, 24 h
[24] = test system: Aspergillus niger; experiment: Antifungal activity against 10^5 CFU/mL Aspergillus niger MTCC 282 after 48 hrs by disc diffusion technique; type: functional
[25] = test system: Salmonella typhi; experiment: Antibacterial activity against 10^5 CFU/mL Salmonella typhi MTCC 733 after 24 hrs by disc diffusion technique; type: functional, Salmonella enterica subsp. enterica serovar Typhi
Method in brief: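 Disc diffusion. Mueller-Hinton agar autoclaved 120 °C 30 min, poured 5 mm deep. Surface swabbed with 10⁵ CFU/mL suspension […]. 6.25 mm filter-paper discs soaked in compound in DMSO; DMSO-only disc as blank. Incubated 37 ± 1 °C, 24 h for bacteria or 48 h for fungi. Ciprofloxacin and ketoconazole discs as reference drugs. Inhibition zone measured in mm.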

**Q.** N#Cc1ccc(Nc2nc(Oc3ccnc4ccccc34)nc(N3CCN(C(c4ccccc4)c4ccc(Cl)cc4)CC3)n2)cc1C(F)(F)F (stereo unspecified) was tested. Which MIC [1] did it give?
**A.** 25 µg/mL (≈ 36.1 µM)

**Q.** And the MIC [2]?
**A.** 50 µg/mL (≈ 72.1 µM)

**Q.** And the MIC [3]?
**A.** 25 µg/mL (≈ 36.1 µM)

**Q.** What about the MIC [4] of the same compound?
**A.** 12.5 µg/mL (≈ 18 µM)

**Q.** And the “inhibition zone (IZ)” value [5]?
**A.** 25 mm

**Q.** And the MIC [6]?
**A.** 12.5 µg/mL (≈ 18 µM)

**Q.** What about the “inhibition zone (IZ)” value [7] of the same compound?
**A.** 27 mm

**Q.** And the “inhibition zone (IZ)” value [8]?
**A.** 24 mm

**Q.** And the MIC [9]?
**A.** 12.5 µg/mL (≈ 18 µM)

**Q.** And the “inhibition zone (IZ)” value [10]?
**A.** 25 mm

**Q.** What about the MIC [11] of the same compound?
**A.** 6.25 µg/mL (≈ 9.02 µM)

**Q.** What about the MIC [12] of the same compound?
**A.** 25 µg/mL (≈ 36.1 µM)

**Q.** And the MIC [13]?
**A.** 25 µg/mL (≈ 36.1 µM)

**Q.** What about the GI50 [14] of the same compound?
**A.** > 100 µM

**Q.** What about the LC50 (concentration giving 50% net cell kill relative to time zero) [14] of the same compound?
**A.** > 100 µM

**Q.** And the TGI [14]?
**A.** > 100 µM

**Q.** And the “inhibition zone (IZ)” value [15]?
**A.** 25 mm

**Q.** What about the MIC [16] of the same compound?
**A.** 12.5 µg/mL (≈ 18 µM)

**Q.** And the “inhibition zone (IZ)” value [17]?
**A.** 25 mm

**Q.** What about the “inhibition zone (IZ)” value [18] of the same compound?
**A.** 23 mm

**Q.** And the “inhibition zone (IZ)” value [19]?
**A.** 25 mm

**Q.** And the “inhibition zone (IZ)” value [20]?
**A.** 26 mm

**Q.** What about the “inhibition zone (IZ)” value [21] of the same compound?
**A.** 22 mm

**Q.** What about the MIC [22] of the same compound?
**A.** 50 µg/mL (≈ 72.1 µM)

**Q.** And the MIC [23]?
**A.** 25 µg/mL (≈ 36.1 µM)

**Q.** And the “inhibition zone (IZ)” value [24]?
**A.** 25 mm

**Q.** What about the “inhibition zone (IZ)” value [25] of the same compound?
**A.** 25 mm

**Q.** What does the source list for N#Cc1ccc(Nc2nc(Oc3ccnc4ccccc34)nc(N3CCN(c4ncccn4)CC3)n2)cc1C(F)(F)F?
**A.** MIC [1]: 100 µg/mL (≈ 175 µM); MIC [2]: 100 µg/mL (≈ 175 µM); MIC [3]: 100 µg/mL (≈ 175 µM); MIC [4]: 100 µg/mL (≈ 175 µM); inhibition zone (IZ) [5]: 13 mm; MIC [6]: 100 µg/mL (≈ 175 µM); inhibition zone (IZ) [7]: 18 mm; inhibition zone (IZ) [8]: 16 mm; MIC [9]: 50 µg/mL (≈ 87.6 µM); inhibition zone (IZ) [10]: 11 mm; MIC [11]: 100 µg/mL (≈ 175 µM); MIC [12]: 100 µg/mL (≈ 175 µM); MIC [13]: 100 µg/mL (≈ 175 µM); GI50 [14]: 85.2 µM; LC50 (concentration giving 50% net cell kill relative to time zero) [14]: > 100 µM; TGI [14]: > 100 µM; inhibition zone (IZ) [15]: 17 mm; MIC [16]: 100 µg/mL (≈ 175 µM); inhibition zone (IZ) [17]: 21 mm; inhibition zone (IZ) [18]: 18 mm; inhibition zone (IZ) [19]: 21 mm; inhibition zone (IZ) [20]: 13 mm; inhibition zone (IZ) [21]: 17 mm; MIC [22]: 100 µg/mL (≈ 175 µM); MIC [23]: 100 µg/mL (≈ 175 µM); inhibition zone (IZ) [24]: 11 mm; inhibition zone (IZ) [25]: 16 mm

**Q.** For N#Cc1ccc(Nc2nc(Oc3ccnc4ccccc34)nc(N3CCN(c4cccc(Cl)c4Cl)CC3)n2)cc1C(F)(F)F, which MIC [1] is on record?
**A.** 25 µg/mL (≈ 39.2 µM)

**Q.** And the MIC [2]?
**A.** 50 µg/mL (≈ 78.4 µM)

**Q.** And the MIC [3]?
**A.** 50 µg/mL (≈ 78.4 µM)

**Q.** What about the MIC [4] of the same compound?
**A.** 12.5 µg/mL (≈ 19.6 µM)

**Q.** And the “inhibition zone (IZ)” value [5]?
**A.** 23 mm

**Q.** What about the MIC [6] of the same compound?
**A.** 25 µg/mL (≈ 39.2 µM)

**Q.** And the “inhibition zone (IZ)” value [7]?
**A.** 25 mm

**Q.** What about the “inhibition zone (IZ)” value [8] of the same compound?
**A.** 23 mm

**Q.** What about the MIC [9] of the same compound?
**A.** 6.25 µg/mL (≈ 9.8 µM)

**Q.** And the “inhibition zone (IZ)” value [10]?
**A.** 21 mm

**Q.** And the MIC [11]?
**A.** 12.5 µg/mL (≈ 19.6 µM)

**Q.** And the MIC [12]?
**A.** 12.5 µg/mL (≈ 19.6 µM)

**Q.** What about the MIC [13] of the same compound?
**A.** 25 µg/mL (≈ 39.2 µM)

**Q.** What about the GI50 [14] of the same compound?
**A.** > 100 µM

**Q.** And the LC50 (concentration giving 50% net cell kill relative to time zero) [14]?
**A.** > 100 µM

**Q.** What about the TGI [14] of the same compound?
**A.** > 100 µM

**Q.** What about the “inhibition zone (IZ)” value [15] of the same compound?
**A.** 24 mm

**Q.** What about the MIC [16] of the same compound?
**A.** 6.25 µg/mL (≈ 9.8 µM)

**Q.** And the “inhibition zone (IZ)” value [17]?
**A.** 28 mm

**Q.** And the “inhibition zone (IZ)” value [18]?
**A.** 23 mm

**Q.** What about the “inhibition zone (IZ)” value [19] of the same compound?
**A.** 28 mm

**Q.** What about the “inhibition zone (IZ)” value [20] of the same compound?
**A.** 25 mm

**Q.** And the “inhibition zone (IZ)” value [21]?
**A.** 24 mm

**Q.** What about the MIC [22] of the same compound?
**A.** 50 µg/mL (≈ 78.4 µM)

**Q.** And the MIC [23]?
**A.** 12.5 µg/mL (≈ 19.6 µM)

**Q.** What about the “inhibition zone (IZ)” value [24] of the same compound?
**A.** 24 mm

**Q.** And the “inhibition zone (IZ)” value [25]?
**A.** 25 mm
